We go through 5 substances from article PMC8535816 (Science Advances, 2021).

The test system of data set [1] is human GPR37L1. In words: Saturation binding of biotinylated OCN, GPR37L1-transfected cells. The following applies: 2 hours at 37°C. In a few lines:
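HEK293T cells were transfected with GPR37L1 and replated on poly-L-lysine at 36 h. After 24 h they received serial dilutions of biotinylated OCN in 0.5% BSA/Ca2+/Mg2+ PBS for 2 h at 37°C. Cells were then washed, fixed in 4% PFA, permeabilised with 0.3% Triton, given extra-avidin peroxidase for 30 min and TMB, and read at 450 nm. Nonspecific binding used 100 μM unlabelled OCN; specific binding was total minus nonspecific; Kd came from saturation curves.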

Data set [2] concerns the target human GPR37 overexpressed on HEK293-based cells (human) (UniProt O15354). In words: saturation binding of biotinylated ligand to transfected cells.
In data set [3] the target is T1, human GPR37 (Homo sapiens, UniProt O15354).
T1 sequence (O15354 27-613): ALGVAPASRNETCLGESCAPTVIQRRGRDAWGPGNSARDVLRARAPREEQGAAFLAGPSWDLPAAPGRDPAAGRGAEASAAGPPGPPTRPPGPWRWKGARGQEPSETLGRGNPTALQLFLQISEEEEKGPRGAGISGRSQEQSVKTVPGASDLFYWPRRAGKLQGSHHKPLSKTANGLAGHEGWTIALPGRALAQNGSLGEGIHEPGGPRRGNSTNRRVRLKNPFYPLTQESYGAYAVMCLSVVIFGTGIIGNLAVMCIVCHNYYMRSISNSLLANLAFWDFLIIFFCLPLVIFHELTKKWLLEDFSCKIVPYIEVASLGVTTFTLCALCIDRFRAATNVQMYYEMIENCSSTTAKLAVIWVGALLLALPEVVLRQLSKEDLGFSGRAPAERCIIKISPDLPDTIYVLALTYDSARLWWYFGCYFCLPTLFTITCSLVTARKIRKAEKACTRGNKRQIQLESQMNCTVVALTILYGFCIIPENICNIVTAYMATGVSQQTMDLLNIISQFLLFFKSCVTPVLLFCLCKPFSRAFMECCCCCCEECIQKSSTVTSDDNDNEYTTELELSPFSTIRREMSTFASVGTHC
In words: Intracellular calcium. The format is cell-based. The following applies: then OCN, GPR37-transfected HEK293-GCaMP6s cells. The essentials:
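HEK293 cells stably expressing GCaMP6s (made by lentiviral infection of HEK293T) were transfected with human GPR37 for 48 h. Medium was swapped for HBSS with Ca2+/Mg2+ and cells held at 37°C for 30 min. Pretreatment was anti-GPR37 antibody or pertussis toxin, then OCN 20 nM. GCaMP6s fluorescence was imaged at 1 s intervals.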
(Calcium assays in cells follow changes in intracellular calcium, usually with a dye or a luminescent sensor.)

In data set [4] the test system is primary rat OLs. In words: cAMP production in primary rat OLs. The format is cell-based. In a few lines:
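Rat OPCs were transduced with lentiviral shRNA against GPR37 and kept with CNTF and T3 for 48 h. They were then plated at 1 × 10^4/well on poly-L-lysine. Cells received forskolin plus the test compound at the indicated concentrations for 30 min. Intracellular cAMP was measured by cAMP-Glo Max luminescence to give concentration-response curves. Runs were repeated at least four times, each in triplicate.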

The test system of data set [5] is primary rat OLs. In words: ERK phosphorylation. It counts as cell-based.
The nature of data set [6]: OCN level in CC and SC after ICV delivery into OCN^−/− mice. The format is in vivo, mouse. The following applies: ICV infusion 100 ng/day for 10 days, n = 5.
In data set [7] the test system is OCN^−/− mice. In words: ICV delivery of OCN into OCN^−/− mice: OPC/OL numbers and myelin proteins. The format is in vivo, mouse. As to conditions: ICV 100 ng/day for 10 days. The essentials: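 OCN−/− mice received synthesized mouse OCN at 100 ng/day, or PBS, by ICV infusion for 10 days. For proliferation, BrdU at 100 μg/g was given i.p. 2 days before sacrifice, and sections were co-stained for BrdU/PDGFRα. For differentiation, BrdU at 200 μg/g was pulsed for four consecutive days from the start of treatment, with BrdU/CC1 co-staining at the end. Positive cells were counted per 0.25 mm2 in CC.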

The subject of data set [8] is primary rat OLs. In words: Myelin PLP1 and MBP expression in primary rat OLs/OPCs in differentiation medium. The following applies: n = 3 independent experiments. It counts as cell-based.
For data set [9] the following is noted: ref [15]–[18]; cited from earlier work.
In a further data set the test system is GPR37^−/− mice. In words: ICV delivery of OCN into GPR37^−/− mice: myelin PLP1 and MBP. The following applies: ICV 100 ng/day for 10 days, n ≥ 6. The format is in vivo, mouse. The essentials:
(§1)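 Synthesized mouse OCN at 100 ng/day, or PBS, was infused ICV for 10 days before analysis. Tissue protein was extracted in RIPA buffer with protease inhibitors and quantified by BCA. Then 30 to 50 μg was run on SDS-PAGE and blotted. Blots were blocked in 5% milk for 1 h, incubated with primary antibody overnight at 4°C, then with HRP-secondary for 1 h at room temperature.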

The next data set has as its system primary rat OPCs. In words: OPC proliferation. The format is cell-based. The following applies: OCN 20 nM; EdU incorporation; n = 3 independent experiments. In a few lines:
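Primary rat OPCs (P1–P2 Sprague-Dawley forebrain) were plated on poly-L-lysine at 1 × 10^4/well in 96-well plates. They were treated with the test compound at 20 nM before assessment. Proliferation was read by EdU incorporation with a commercial kit.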

In the next data set the test system is neurons. The following applies: neurons (DRN, MRN, VTA, CA3); ref [16], [22], [51]; cited from earlier work.
Data set [10] relates to OLs derived from primary rat OPCs. In words: OL cell viability. The format is cell-based. The following applies: OCN 0 to 50 nM, up to 72 hours; MTT; n = 3 independent experiments. The essentials: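 Rat OPCs were plated on poly-L-lysine at 1 × 10^4 per well in 96-well plates, in the presence of CNTF and T3. Cells were exposed to the test compound at 0 to 50 nM, or for up to 72 h. Viability was read with a commercial MTT kit.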

Data set [11] has as its system human GPR37L1. In words: PRESTO-Tango β-arrestin recruitment, GPR37L1-transfected HTLA cells. The format is cell-based. The following applies: cells expressing GPR37L1 (HTLA). The essentials:
(§2)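 HTLA cells (HEK293 carrying a tTA-luciferase reporter and β-arrestin2–TEV), kept under puromycin 2 μg/ml plus hygromycin B 100 μg/ml, expressing GPR37-Tango or GPR37L1-Tango. Seeded on poly-L-lysine; the next day given graded OCN concentrations in assay buffer for 24 h. Luciferase reagent (20-fold diluted) added for 15–20 min at 20–25°C; luminescence read as RLU. Concentration-response curves fitted.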

The test system of the next data set is WT mice. In words: ICV delivery of OCN into WT mice: myelin PLP1 and MBP. The format is in vivo, mouse. The following applies: ICV 100 ng/day for 10 days, n ≥ 6. The essentials: as §1
A further data set deals with OLs from GPR37^−/− mice. In words: MBP expression in primary OLs from GPR37^−/− mice. It counts as cell-based, mouse. The following applies: OPC from GPR37^−/− mice induced with T3; n = 3 independent experiments. The essentials: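 Primary OPCs were isolated from P7–P8 GPR37−/− mouse pups. They were differentiated into mature OLs with T3 and CNTF, then treated with the test compound. OPC purity and OL induction were checked with specific markers.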

For data set [12], the target named is T1, human GPR37. In words: cAMP production, GPR37-transfected HEK293 cells. It counts as cell-based. As to conditions: forskolin and/or OCN 30 min, cAMP-Glo Max. The essentials:
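HEK293 cells were transfected with human GPR37 for 48 h, then seeded on poly-L-lysine-coated plates. They were exposed to forskolin and/or graded OCN for 30 min. cAMP was measured by luminescent cAMP-Glo Max assay. At least four experiments, each in triplicate.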
On the technique in general: Cyclic AMP is a second messenger, typically raised through Gs and lowered through Gi signalling.

The subject of data set [13] is primary rat OLs. In words: Myrf expression in primary rat OLs. The following applies: n = 3 independent experiments. The format is cell-based. The essentials: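 OPCs came from forebrains of P1–P2 Sprague-Dawley rats. Mixed glia were grown up to 12 days on poly-L-lysine, and microglia were removed by shaking at 200 rpm. OPCs were transduced with lentiviral shRNA against GPR37, then differentiated with CNTF and T3 for 48 h. The resulting OLs were treated with the test compound in differentiation medium for 48 h before analysis.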

Data set [14] concerns OCN^−/− mice. In words: Hot plate test. It counts as in vivo. As to conditions: mouse OCN 50 ng/g i.p. for 10 days, hot plate 53°C, n ≥ 6. The essentials:
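Mice aged 8 weeks were placed on a hot plate held at 53°C. Latency was scored as the time to lick or flick a hind paw, or to jump. The plate temperature was calibrated to give a withdrawal response within 10 to 15 s in control mice. OCN−/− mice received synthesized mouse OCN at 50 ng/g body weight i.p. for 10 days before testing.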
(In general: In hot-plate and tail-flick tests a longer latency is read as antinociception.)

The target of data set [15] is T1, human GPR37. In words: ERK phosphorylation. It counts as cell-based. The following applies: OCN 20 nM; GPR37-transfected HEK293 cells; immunoblot. The essentials:
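Human GPR37 introduced into HEK293 cells by calcium-phosphate transfection, then exposed to OCN 20 nM. Lysates made in RIPA buffer with protease inhibitors and assayed by BCA. 30–50 μg protein run on SDS-PAGE and blotted to PVDF or nitrocellulose. Blocked in 5% milk for 1 h, primary antibody overnight at 4°C, HRP secondary for 1 h at room temperature.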

The target in data set [16] is T1, human GPR37. In words: PRESTO-Tango β-arrestin recruitment, GPR37-transfected HTLA cells. It counts as cell-based. The essentials: as §2

pKd: −log10 of the molar value. Positions of bridges follow the written chain, without caps; N, C: chain ends. No end group written: not given here. *: point of attachment. Biotin = O=C1N[C@H]2[C@H](CS[C@H]2CCCCC(=O)*)N1; Ahx = NCCCCCC(=O)O

“{Biotin-Ahx}-YLGASVPSPDPLEPTREQCELNPACDELSDQYGLKTAYKRIYGITI (disulfide 19-25; N-terminus assumed) [biotinylated OCN]”: the “binding to GPR37L1” value in the data set on human GPR37L1 [1] is reported as “bound to GPR37 rather than GPR37L1”.

In general, pKd refers to the negative decadic logarithm of the Kd, by convention in mol/L. In [2], “biotinylated osteocalcin (OCN), species not stated (peptide)” had a negative logarithm of the Kd (pKd) of 7.85.

In the case of “pertussis toxin [PTX, reference compound]”, the “effect of pretreatment on OCN-triggered increase of iCa^2+” value in the data set with human GPR37 [3] is on record as “abolished”. Also, in the data set on primary rat OLs [4] (PTX pretreatment), the “effect of pretreatment on OCN-caused reduction of the intracellular cAMP level” value was “blocked”. Also, in the data set on primary rat OLs [5] (PTX pretreatment, primary rat OLs), the “effect of pretreatment on OCN-caused boost of ERK phosphorylation” value is “blocked”.

As to “YLGASVPSPDPLEPTREQCELNPACDELSDQYGLKTAYKRIYGITI [mouse OCN]”, in data set [6], the “OCN level in CC and SC” value is reported as “significant increase”. Further, in the data set with OCN^−/− mice [7] (CC of OCN^−/− mice), the “BrdU^+/CC1^+ differentiation OLs” value is listed as “decreased”, the “CC1^+ cells” value is listed as “decreased” and the “numbers of BrdU^+/PDGFRα^+ proliferative OPCs” value is on record as “rarely affected”. In addition, in the data set on OCN^−/− mice [7] (OCN^−/− mice), the “numbers of total PDGFRα^+ OPCs” value is reported as “rarely affected”. In the data set on OCN^−/− mice [7] (white matter regions (CC, SC) of OCN^−/− mice, n = 6), the “expression of myelin PLP1 and MBP” value is “decreased”.

With “osteocalcin (YLGASVPSPDPLEPTREQCELNPACDELSDQYGLKTAYKRIYGITI; biotin (Biotin Protein Labeling Kit, Roche; sites not stated)) [OCN]”, the “OCN's suppression of the MBP level with GPR37L1 silenced” value with primary rat OLs [8] (primary rat OLs, GPR37L1 shRNA) is “unable to inhibit OCN’s suppression of the MBP level”. The “expression of myelin PLP1 and MBP” value in the data set with primary rat OLs [8] (primary rat OPCs in differentiation medium, immunoblot, immunostaining) is “dose-dependent reduction”. The “ability of crossing the blood-brain barrier” value in [9] is recorded as “crossing the blood-brain barrier (BBB)”. Moreover, the “expression of myelin PLP1 and MBP in CC” value in the data set with GPR37^−/− mice is “absent”; in the data set with WT mice it was “significant down-regulation”. Moreover, the OPC proliferation result in the data set on primary rat OPCs is reported as “no effects”. Besides, the “synthesis of monoamine neurotransmitters” value in the data set with neurons is “promote the synthesis of monoamine neurotransmitters”. Further, in the data set with neurons, the “synthesis of γ-aminobutyric acid (GABA)” value is “reduce the synthesis of γ-aminobutyric acid (GABA)”. Further, the OL cell viability entry in data set [10] is “no effects”. In the data set on human GPR37L1 [11], the “luciferase responses (β-arrestin recruitment)” value was “failed to exert luciferase responses”. The “OCN-induced inhibition of intracellular cAMP production with GPR37 silenced” value in the data set with primary rat OLs [4] (GPR37 shRNA) is “substantially prevented”. The “intracellular cAMP level” value in the data set on primary rat OLs [4] (forskolin and OCN 30 min) was “reduction of the intracellular cAMP level”. For the same substance, the “myelin MBP response to OCN, GPR37 absent” value with OLs from GPR37^−/− mice is recorded as “unresponsive”. Further, in the data set with human GPR37 [12], the cAMP production result is listed as “significantly inhibited cAMP production”. For the same substance, in the data set on primary rat OLs [13] (GPR37 shRNA, OCN 20 nM), the “down-regulation of Myrf by OCN with GPR37 knockdown” value is “abolished”. Besides, the “expression of Myrf” value in the data set on primary rat OLs [13] was “dose-dependently inhibited”. Also, in the data set on OCN^−/− mice [14], the “deficit of thermal sensitivity (paw lick latency)” value is “partially rescued”. Also, the ERK phosphorylation result in the data set on primary rat OLs [5] (myelinating primary rat OLs) was “boost of ERK phosphorylation”; with human GPR37 [15] it was “stimulated ERK phosphorylation”. The “luciferase activity (β-arrestin recruitment)” value with human GPR37 [16] is “dose-dependent increase”.
